# Laboratory results taken from ChEMBL document CHEMBL1150836, “Bioactive constituents of the roots of Cynanchum atratum” (2001).
# Experiments:
# RAW264.7 [1] = assay: Antiinflammatory activity in LPS-stimulated mouse RAW264.7 cells assessed as inhibition of TNFalpha formation at 30 uM pretreated 1 hr before LPS challenge measured after 24 hrs by enzyme immunoassay; type: functional
# How it was run: (§1)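 RAW 264.7 cells, 2 × 10⁵ per well in DMEM with 5% FCS and penicillin/streptomycin, adhered overnight. Pretreated 1 h at 37 °C with drug (0.5% DMSO vehicle; dexamethasone reference), then LPS (E. coli 0111:B4) 1 μg/mL for 24 h. TNF-α in the collected medium, stored at −70 °C, quantified by EIA kit.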
# N9 [2] = assay: Antiinflammatory activity in LPS/IFN-gamma-stimulated mouse N9 cells assessed as inhibition of TNFalpha formation at 30 uM pretreated 1 hr before LPS/IFNgamma challenge measured after 24 hrs by enzyme immunoassay
# N9 [3] = assay: Antiinflammatory activity in LPS/IFN-gamma-stimulated mouse N9 cells assessed as inhibition of TNFalpha formation at 10 uM pretreated 1 hr before LPS/IFNgamma challenge measured after 24 hrs by enzyme immunoassay
# RAW264.7 [4] = assay: Antiinflammatory activity in LPS-stimulated mouse RAW264.7 cells assessed as inhibition of TNFalpha formation at 10 uM pretreated 1 hr before LPS challenge measured after 24 hrs by enzyme immunoassay; type: functional; how it was run: as §1
# [5] = Cytotoxicity against mouse 212 cells after 6 days by MTT assay; type: functional; settings: 144 h, read-out: ED50 (the source's name)
# How it was run: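 Ha-ras-transformed NIH/3T3 line (212), kept in MEM alpha with 10% calf serum and antibiotics. Assay medium had 10 mM HEPES pH 7.3. (1–3) × 10³ cells seeded, attached 6 h, then exposed to a range of drug concentrations for 6 days at 37 °C. MTT 4 h, DMSO solubilisation, A550.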
# SiHa = assay: Cytotoxicity against human SiHa cells after 6 days by MTT assay; type: functional; settings: 144 h, read-out: ED50 (the source's name)
# How it was run: (§2)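 Cells grown in DMEM with 10% FBS, 2 mM glutamine and penicillin/streptomycin. (1–3) × 10³ cells seeded per well, attached 6 h, then given fresh medium with 10 mM HEPES pH 7.3 and a range of drug concentrations at 37 °C, CO₂, for 6 days. MTT (1 mg/mL in PBS) added for 4 h, formazan dissolved in DMSO, absorbance read at 550 nm.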
# [6] = Cytotoxicity against human PLC/PRF/5 cells after 6 days by MTT assay; type: functional; settings: PLC-PRF-5, 144 h, read-out: ED50 (the source's name); how it was run: as §2
# T-24 = assay: Cytotoxicity against human T24 cells after 6 days by MTT assay; type: functional; settings: T-24, 144 h, read-out: ED50 (the source's name); how it was run: as §2
# HT-3 = assay: Cytotoxicity against human HT3 cells after 6 days by MTT assay; type: functional; settings: HT-3, 144 h, read-out: ED50 (the source's name); how it was run: as §2
# Ca-Ski = assay: Cytotoxicity against human CaSki cells after 6 days by MTT assay; type: functional; settings: 144 h, read-out: ED50 (the source's name); how it was run: as §2
SMILES,inhibition at 30 µM (RAW264.7 [1]) [%],inhibition at 30 µM (N9 [2]) [%],inhibition at 10 µM (N9 [3]) [%],inhibition at 10 µM (RAW264.7 [4]) [%],EC50 [5] [µg/mL],also measured
CC(=O)c1ccc(O)c(O)c1,-29.2,-21.5,–,–,–,–
C[C@@H]1C[C@H]2[C@@H]3CCC4=CC(=O)C=C[C@]4(C)[C@@]3(F)[C@@H](O)C[C@]2(C)[C@@]1(O)C(=O)CO [DEXAMETHASONE],–,–,82,49.9,–,–
CO[C@@H]1[C@@H](O)[C@H](O[C@H]2CC[C@@]3(C)C(=CC[C@@H]4C(=O)O[C@@H]5CO[C@]6(C)OC=C(CC[C@@H]43)[C@H]56)C2)O[C@H](C)[C@H]1O[C@H]1C[C@H](OC)[C@@H](O[C@H]2C[C@H](OC)[C@H](O)[C@@H](C)O2)[C@H](C)O1,33.7,30.9,–,–,0.96,–
CO[C@@H]1[C@@H](O)[C@H](O[C@H]2CC[C@@]3(C)C(=CC[C@@H]4C(=O)O[C@@H]5CO[C@]6(C)OC=C(CC[C@@H]43)[C@H]56)C2)O[C@H](C)[C@H]1O,–,–,3.2,29.5,–,–
CO[C@@H]1[C@@H](O)[C@H](O[C@H]2CC[C@@]3(C)C(=CC[C@@H]4C(=O)O[C@@H]5CO[C@]6(C)OC(=O)/C(=C/C[C@@H]43)[C@H]56)C2)O[C@H](C)[C@H]1O[C@H]1C[C@H](OC)[C@@H](O[C@H]2C[C@H](OC)[C@H](O)[C@@H](C)O2)[C@H](C)O1 [ATRATOGLAUCOSIDE B],–,–,–,–,> 4,EC50 (SiHa): > 4 µg/mL; EC50 [6]: > 4 µg/mL; EC50 (T-24): > 4 µg/mL; EC50 (HT-3): > 4 µg/mL; EC50 (Ca-Ski): > 4 µg/mL
COc1cc(C(C)=O)ccc1O [APOCYNIN],-19.8,-22.6,–,–,–,–
